Measurements collected from several papers.
Each line is one published result; the experiments were not run side by side.
Target: Serine/threonine-protein kinase pim-1 (PIM1, Homo sapiens, UniProt P11309)

COc1ncccc1-c1cnn2ccc(N3CCN(C(=O)OC(C)C)CC3)nc12 — remaining binding (binding; competition with immobilised ligand; 1 µM): 100%
Cn1cncc1[C@@](O)(COc1ccc(C#N)cc1-c1ccc(OC(F)(F)F)cc1)c1ccc(C#N)cc1 — remaining binding (cell-free assay; competition with immobilised ligand; 1 µM): 100%
Cn1cc(-c2cc(F)cc(N3CCn4c(cc5c4CCCC5)C3=O)c2CO)cc(Nc2ccc(N3CCN(C4COC4)CC3)cn2)c1=O — inhibition (enzyme activity; inhibitor; 0.1 µM): 11%
O=c1[nH]c2ccccc2n1C1CCN(Cc2ccc(-c3[nH]c4cc5ncnc5cc4nc3-c3ccccc3)cc2)CC1 — remaining signal (cell-free assay; 0.5 µM): 106%
Cn1cc(-c2cccc(N3CCc4c(sc5c4CC(C)(C)C5)C3=O)c2CO)cc(Nc2ccncn2)c1=O — inhibition (enzyme activity; inhibitor; 1 µM): 2%
N#CC1(c2ccccn2)CCN(Cc2cc(C(=O)O)c(=O)n3ccccc23)CC1 — remaining binding (cell-free assay; competition with immobilised ligand; 1 µM): 99%
CC(C)(C)c1cc(C=C(C#N)C#N)cc(Br)c1O — remaining activity (enzyme activity; inhibitor; 0.5 µM): 94.7%
Cc1nn(C)cc1-c1nc2c(N3CCN(Cc4ccc(Cl)cc4)CC3)c(Cl)cnc2[nH]1 — remaining binding (binding; competition with immobilised ligand; 1 µM): 100%
